We go through one molecule from ChEMBL document CHEMBL4414568, “Development of Novel Irreversible Pyruvate Kinase M2 Inhibitors” (J Med Chem, 2019).

One data set has as its system MCF7. Put plainly: Antiproliferative activity against human MCF7 cells assessed as reduction in cell viability incubated for 24 hrs by MTT assay. In kind it is functional, cell-based. Conditions: MCF7, 24 h. In outline: (§1)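 Cells seeded at 3,500 per well in 10% FBS and left overnight, then exposed to test agent or vehicle in 5% FBS for 24 h. MTT added for 1 h, then medium swapped for DMSO and absorbance read at 560 nm. Viability given as percent of vehicle-treated control. Run in triplicate.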
A general note: Tetrazolium dyes change colour on reduction, which living cells bring about.

Data set [1] deals with PC-9. Put plainly: Antiproliferative activity against human PC9 cells harboring EGFR mutant assessed as reduction in cell viability incubated for 24 hrs by MTT assay. In kind it is functional, cell-based. The conditions noted are these: PC-9, 24 h. Summed up:
as §1

Data set [2] concerns the target T1, Phosphoglycerate kinase 1 (Homo sapiens) (UniProt P00558).
T1 sequence (whole entry): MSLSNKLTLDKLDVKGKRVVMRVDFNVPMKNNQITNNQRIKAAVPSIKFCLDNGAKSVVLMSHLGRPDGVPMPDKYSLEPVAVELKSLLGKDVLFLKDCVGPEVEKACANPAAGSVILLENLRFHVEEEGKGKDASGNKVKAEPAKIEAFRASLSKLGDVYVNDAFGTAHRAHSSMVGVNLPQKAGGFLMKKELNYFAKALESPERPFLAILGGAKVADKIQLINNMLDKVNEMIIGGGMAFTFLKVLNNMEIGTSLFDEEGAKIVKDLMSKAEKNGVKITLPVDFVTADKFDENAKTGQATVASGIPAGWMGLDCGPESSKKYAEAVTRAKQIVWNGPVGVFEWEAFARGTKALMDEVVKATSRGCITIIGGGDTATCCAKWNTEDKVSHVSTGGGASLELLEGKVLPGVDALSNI
The data set is described as follows: Binding affinity to PGK1 in human PC9 cells incubated for 1 hr by ABPP-SILAC assay. In kind it is cell-based. Summed up:
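PC-9 cells passaged at least six times in SILAC DMEM with 10% dialyzed FBS plus 100 µg/mL light or 13C/15N-labeled Arg/Lys. Heavy cells got ABPP probe (1 µM) and light cells DMSO, 1 h at 37 °C. Cells mixed 1:1, sonicated, spun at 100,000g, protein normalized to 1 mg/mL. Click biotin-azide, streptavidin bead pulldown 16 h at 4 °C, SDS-PAGE, on-bead trypsin digestion, LC-MS/MS.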

The target in data set [3] is T2, Pyruvate kinase PKM (Homo sapiens, UniProt P14618). The data set is described as follows: Inhibition of PKM2 in human PC9 cells at 0.25 uM using PEP as substrate incubated for 6 hrs by OxiRed probe-based colorimetric analysis. In kind it is cell-based. Summed up: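 PC-9 cells seeded at 5 × 10^5 cells/mL, after 24 h given 0.25 µM compound or DMSO for 6 h. Lysate pyruvate kinase activity read with a colorimetric kit measuring H2O2 made from PEP and […] through PK and then pyruvate oxidase. n = 3.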
Target sequence in this assay (P14618 2-531 limits assumed): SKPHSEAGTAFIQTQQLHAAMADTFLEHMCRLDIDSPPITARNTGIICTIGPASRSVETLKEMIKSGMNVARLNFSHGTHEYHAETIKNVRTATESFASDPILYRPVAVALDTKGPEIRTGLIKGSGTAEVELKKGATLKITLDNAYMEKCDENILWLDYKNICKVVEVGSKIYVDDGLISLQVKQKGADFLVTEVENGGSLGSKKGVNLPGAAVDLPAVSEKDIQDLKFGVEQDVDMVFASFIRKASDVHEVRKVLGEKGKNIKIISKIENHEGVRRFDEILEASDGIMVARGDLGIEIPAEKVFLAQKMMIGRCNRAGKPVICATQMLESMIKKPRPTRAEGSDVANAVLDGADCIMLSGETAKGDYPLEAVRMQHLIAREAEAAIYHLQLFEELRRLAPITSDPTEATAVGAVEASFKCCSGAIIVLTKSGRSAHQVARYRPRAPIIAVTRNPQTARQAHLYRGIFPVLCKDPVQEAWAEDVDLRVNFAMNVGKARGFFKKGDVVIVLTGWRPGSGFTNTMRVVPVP

In data set [4] the target is T2, Pyruvate kinase PKM. The data set is described as follows: Inhibition of recombinant human PKM2 expressed in Escherichia coli at 0.125 to 0.5 uM using PEP as substrate incubated for 20 mins by OxiRed probe-based colorimetric assay relative to control. Summed up: (§2)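 Recombinant PKM1 or PKM2 incubated with compound at room temperature for 20 min. Remaining activity measured by the same colorimetric kit: PEP + […], PK then pyruvate oxidase, H2O2 read-out. n = 3.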
Target sequence in this assay (P14618 2-531 limits assumed): as above

Data set [5] has as its target T2, Pyruvate kinase PKM. Put plainly: Inhibition of recombinant human N-terminal His-tagged PKM1 expressed in Escherichia coli at 0.125 to 0.5 uM using PEP as substrate incubated for 20 mins by OxiRed probe-based colorimetric analysis. In outline:
as §2
Target sequence in this assay (P14618 whole entry): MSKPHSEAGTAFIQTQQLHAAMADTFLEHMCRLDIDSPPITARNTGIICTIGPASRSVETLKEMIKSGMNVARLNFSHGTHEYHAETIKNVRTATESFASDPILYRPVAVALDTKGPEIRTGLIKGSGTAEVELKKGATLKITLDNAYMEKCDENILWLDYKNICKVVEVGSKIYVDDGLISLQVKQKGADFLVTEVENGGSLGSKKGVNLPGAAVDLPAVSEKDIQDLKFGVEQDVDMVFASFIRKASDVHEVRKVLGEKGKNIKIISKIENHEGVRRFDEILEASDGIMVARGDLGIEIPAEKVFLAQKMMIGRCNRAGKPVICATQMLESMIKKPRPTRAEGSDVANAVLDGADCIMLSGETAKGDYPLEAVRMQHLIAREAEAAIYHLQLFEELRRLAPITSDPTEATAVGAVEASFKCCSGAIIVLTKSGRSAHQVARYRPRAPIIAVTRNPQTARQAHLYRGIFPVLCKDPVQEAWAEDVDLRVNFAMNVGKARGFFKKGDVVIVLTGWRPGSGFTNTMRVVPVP

Data set [6] has as its target T2, Pyruvate kinase PKM. Put plainly: Inhibition of PKM2 in human PC9 cells assessed as increase in oxygen consumption rate at 0.25 to 1 uM preincubated for 4 hrs followed by glucose/oligomycin/2-DG addition and measured after 1 hr by seahorse XFe96 analyser based assay. In kind it is cell-based. Summed up:
(§3)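 PC-9 cells, 5 × 10^4 per well, seeded 24 h ahead, then treated with DMSO or compound at 0.25, 0.5 or 1 µM for 4 h at 37 °C. Cells held 1 h without CO2 in glycolysis medium. Seahorse glycolysis stress test with serial injections of 10 mM glucose, oligomycin and 50 mM 2-DG; ECAR and OCR recorded together. Six wells per point.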
Target sequence in this assay (P14618 2-531 limits assumed): as the sequence (P14618 2-531 limits assumed) above

The target in data set [7] is T2, Pyruvate kinase PKM. The data set is described as follows: Inhibition of PKM2 in human PC9 cells assessed as reduction in beta-catenin phosphorylation incubated for 24 hrs by Western blot analysis. In kind it is cell-based. In outline:
(§4)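 PC-9 cells seeded at 5 × 10^5 cells/mL; after 24 h given 0–1 µM compound or DMSO for 24 h. Lysates run on 10% SDS-PAGE, transferred to nitrocellulose, probed for PKM2, EGFR, p-STAT3, STAT3, p-β-catenin, β-catenin and β-actin with HRP secondaries, ECL detection.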
Target sequence in this assay (P14618 2-531 limits assumed): as above

In data set [8] the target is T2, Pyruvate kinase PKM. The data set is described as follows: Inhibition of PKM2 in human PC9 cells assessed as reduction in beta-catenin phosphorylation at 0.5 uM incubated for 24 hrs by Western blot analysis. In kind it is cell-based. Summed up:
as §4
Target sequence in this assay (P14618 2-531 limits assumed): as above

Data set [9] deals with PC-9. The data set is described as follows: Antitumor activity against human PC9 cells xenografted in athymic nude mouse assessed as reduction in tumor growth at 10 mg/kg, ip administered once daily for 25 days measured post-last dose by caliper method. In kind it is functional, organism-based. In outline: (§5)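 Female nude mice, 6 weeks old, given s.c. 1 × 10^6 PC-9 cells in Matrigel (1:1). From day 7, once-daily i.p. vehicle or 10 mg/kg compound in sterile water with 0.5% methylcellulose and 0.1% Tween-80, n = 8 per group, for 25 days. Tumor volume and body weight followed, tumors weighed at end.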

For data set [10], the system named is PC-9. The data set is described as follows: Antitumor activity against human PC9 cells xenografted in athymic nude mouse assessed as reduction in tumor volume at 10 mg/kg, ip administered once daily for 25 days measured post-last dose. In kind it is functional, organism-based. Summed up: as §5
The test system of data set [11] is Mus musculus. Put plainly: In vivo inhibition of PKM2 in human PC9 cells xenografted in athymic nude mouse assessed as reduction in PKM2 expression at 10 mg/kg, ip administered once daily for 25 days measured post-last dose by Western blot analysis. In kind it is functional, organism-based. In outline:
(§6)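 Tumors from PC-9 xenograft nude mice given 10 mg/kg i.p. daily or vehicle for 25 days (n = 8 per group) were lysed for Western blots of PKM2, EGFR, Stat3 and β-catenin. Bands quantified by ImageJ and normalized to GAPDH.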
On the technique in general: In xenograft studies the graft and the host belong to different species.

Data set [12] concerns Mus musculus. The data set is described as follows: In vivo inhibition of PKM2 in human PC9 cells xenografted in athymic nude mouse assessed as reduction in EGFR expression at 10 mg/kg, ip administered once daily for 25 days measured post-last dose by Western blot analysis. In kind it is functional, organism-based. Summed up: as §6
For data set [13], the system named is Mus musculus. Put plainly: In vivo inhibition of PKM2 in human PC9 cells xenografted in athymic nude mouse assessed as reduction in STAT3 expression at 10 mg/kg, ip administered once daily for 25 days measured post-last dose by Western blot analysis. In kind it is functional, organism-based. Summed up:
as §6

For data set [14], the target named is T2, Pyruvate kinase PKM. The data set is described as follows: Binding affinity to recombinant human N-terminal His6-tagged PKM2 expressed in Escherichia coli BL21 (DE3) assessed as Cys326-adduct formation by NanoLC-MS/MS analysis. In outline:
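In-house His-tag PKM2 from E. coli BL21(DE3), purified by Ni-NTA then Superdex 200, treated with compound. Reduced with 30 mM DTT at 37 °C for 1 h, alkylated with 30 mM iodoacetamide for 1 h in the dark, trypsin 1:30 w/w overnight at 37 °C. Digests from 6 experiments pooled, 48 nanoLC-MS/MS runs in data-dependent mode, Orbitrap MS1.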
Target sequence in this assay (P14618 2-531 limits assumed): as above

Data set [15] deals with PC-9. The data set is described as follows: Effect on basal extracellular acidification rate in human PC9 cells at 0.25 to 1 uM measured after 4 hrs in absence of glucose by seahorse XF96 flux analyser based assay. In kind it is cell-based. The conditions noted are these: pc-9, 4 h. Summed up: as §3

Activity calls are given as the source filed them. The calls are words filed in the database; no cut-off is given here.

As a reminder, the IC50 is the point on the concentration scale where inhibition reaches its midpoint. By inhibition is commonly meant the change of the read-out against control, counted positive when it falls. As for `C#CC(=O)Nc1ccc(-n2nc(CCC(=O)NC)cc2-c2ccc(-c3ccc(C(F)(F)F)cc3)cc2)cc1`, the IC50 in the data set with MCF7 stood at 1000 nM; in the data set on PC-9 [1] it was 500 nM. Further, the outcome (in data set [2]; in the data set on PC-9 [9]; in the data set with PC-9 [10]; at Pyruvate kinase PKM [14]) was Active. Moreover, the inhibition entry at Pyruvate kinase PKM [3], on Pyruvate kinase PKM [6], in the data set on Mus musculus [11], with Mus musculus [12] and in the data set with Mus musculus [13] was “Active” each time. For the same molecule, the inhibition on Pyruvate kinase PKM [4] is 30%; at Pyruvate kinase PKM [7], “Dose-dependent effect”. Also, on Pyruvate kinase PKM [5], the “inhibition (INH)” value is “Not Active”. For the same molecule, on Pyruvate kinase PKM [8], the inhibition entry is “inactive”. Moreover, the Activity result in the data set on PC-9 [15] was “Non-Toxic”.
